Results from different studies.
Target: Death-associated protein kinase 2 (DAPK2, Homo sapiens, UniProt Q9UIK4)

| SMILES | assay | setting | endpoint | result |
| --- | --- | --- | --- | --- |
| Nc1ncnc2occ(-c3ccc(NC(=O)Nc4cc(C(F)(F)F)ccc4F)cc3)c12 | cell-free assay, inhibitor | 20 µM | remaining signal | 25% |
| CN(C)C(=O)Cn1cc(-c2nc([C@@](C)(c3ccc(-c4cnc(N)nc4)cc3)C3CC3)no2)cn1 | cell-free assay, competition with immobilised ligand | 1 µM | remaining binding | 100% |
| COc1cc(Cl)c(C(=O)N[C@@H](CN[C@H]2CC[C@@H](N)CC2)Cc2ccc(C#N)cc2)cc1-c1ccc(CN[C@H](C)c2ccc(C)cc2)o1 | enzyme activity, inhibitor | 1 µM | remaining activity | 123% |
| CN1CC(Oc2cnc(C#N)cc2-c2ccn3nc(NC(=O)C4CC4)cc3c2)C1 | enzyme activity, inhibitor | 1 µM | inhibition | 0% |
| Cc1nc(C2CCN(C(=O)c3ccc(OC(F)(F)F)cc3N)CC2)c2ncc(N3CCN(C)CC3)cc2n1 | cell-free assay, competition with immobilised ligand | 1 µM | remaining binding | 100% |
| Cc1ccc(Nc2nccc(N(C)c3ccc4c(C)n(C)nc4c3)n2)cc1S(N)(=O)=O | enzyme activity, inhibitor | 10 µM | inhibition | -4% |
| CC(C)(O)c1cncc(-c2nc3ccc(F)cc3n2C2CC2)c1 | cell-free assay, competition with immobilised ligand | 1 µM | remaining binding | 100% |
| CNC(=O)c1cc(Oc2ccc(NC(=O)Nc3ccc(Cl)c(C(F)(F)F)c3)cc2)ccn1 | enzyme activity, inhibitor | 10 µM | inhibition | 6% |
| N[C@H]1CCN(c2nccc(-c3cnn4ncccc34)n2)C1 | binding | 1 µM | remaining binding | 98% |
| CC(C)(C)c1nc2c(s1)c1nc(N)ncc1c1ccc(NS(=O)(=O)c3c(F)cccc3F)c(F)c12 | enzyme activity, inhibitor, radiometric | 1 µM | remaining activity | 81% |
| Cc1ccc(NC(=O)c2ccc(C)c(C(F)(F)F)c2)cc1C#Cc1nn(C2CCC(O)CC2)c2ncnc(N)c12 (stereo not shown) | cell-free assay | 10 µM | remaining signal | 95% |
| CS(=O)(=O)NCC[C@H](NC(=O)c1cncc2c1cnn2-c1ccc(F)cc1)c1ccnc(S(C)(=O)=O)c1 | cell-free assay, competition with immobilised ligand | 1 µM | remaining binding | 100% |
| O=C1NC(=O)c2cc(Nc3ccc(F)cc3)c(Nc3ccc(F)cc3)cc21 | cell-free assay | 0.5 µM | remaining signal | 96.7% |
| Cc1ccc(C(=O)Nc2ccc(CN3CCN(C)CC3)c(C(F)(F)F)c2)cc1C#Cc1cnc2cccnn12 | enzyme activity, inhibitor | 23.5 nM | remaining activity | 100% |
| CCCOc1ccc(OC)c(F)c1C(=O)c1ccc(C(=O)N[C@@H]2CNC[C@H]2NC(=O)c2ccc3[nH]ncc3c2)cc1 | enzyme activity, inhibitor | 10 µM | remaining activity | 84% |
| O=C1Nc2ccc(Cl)cc2C1=Cc1cc(Cl)c(O)c(Cl)c1 | cell-free assay | 0.5 µM | remaining signal | 135% |
